From ChEMBL document CHEMBL2375318, “Design, synthesis and antimicrobial activity of novel benzothiazole analogs” (Eur J Med Chem, 2013)
Values after ≈ are worked out from the molar mass of the structure shown.

Assays:
Pseudomonas aeruginosa = assay: Antimicrobial activity against Pseudomonas aeruginosa ATCC 27893 after 18 to 24 hrs by micro-dilution method; format: functional
Candida albicans [1] = assay: Antifungal activity against Candida albicans clinical isolate after 18 to 24 hrs by micro-dilution method; format: functional
In short: (§1)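 Broth micro-dilution MIC, fungi. Fresh broth cultures were made in normal saline. Compounds were serially diluted in microtiter plates across 8 concentrations, 100 down to 0.78. Standardized inoculum was 1–2 × 10^7 cfu/ml. Medium was Sabouraud dextrose pH 7.3 ± 0.2. Plates were incubated aerobically at 37 °C for 18–24 h. MIC is the lowest concentration with no visible growth or turbidity versus control. Fluconazole was the reference.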

Aspergillus fumigatus = assay: Antimicrobial activity against Aspergillus fumigatus clinical isolate after 18 to 24 hrs by micro-dilution method; format: functional; in short: as §1
Candida albicans [2] = assay: Antifungal activity against Candida albicans ATCC 90028 after 18 to 24 hrs by micro-dilution metho; format: functional; in short: as §1
Cryptococcus neoformans = assay: Antifungal activity against Cryptococcus neoformans clinical isolate after 18 to 24 hrs by micro-dilution method; format: functional; in short: as §1
Enterococcus faecalis = assay: Antimicrobial activity against Enterococcus faecalis clinical isolate after 18 to 24 hrs by micro-dilution method; format: functional
Candida tropicalis = assay: Antifungal activity against Candida tropicalis ATCC 750 after 18 to 24 hrs by micro-dilution method; format: functional; in short: as §1
Shigella boydii = assay: Antimicrobial activity against Shigella boydii clinical isolate after 18 to 24 hrs by micro-dilution method; format: functional
Pichia kudriavzevii = assay: Antifungal activity against Candida krusei ATCC 6258 after 18 to 24 hrs by micro-dilution method; format: functional; in short: as §1
Aspergillus niger = assay: Antimicrobial activity against Aspergillus niger clinical isolate after 18 to 24 hrs by micro-dilution method; format: functional; in short: as §1
Staphylococcus aureus = assay: Antimicrobial activity against Staphylococcus aureus ATCC 25323 after 18 to 24 hrs by micro-dilution method; format: functional
Salmonella typhi = assay: Antimicrobial activity against Salmonella typhi MTCC 3216 after 18 to 24 hrs by micro-dilution method; format: functional, Salmonella enterica subsp. enterica serovar Typhi; conditions: Salmonella enterica
In short: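 Broth microdilution with twofold serial dilutions from 100 down to 0.78, eight concentrations. Fresh cultures were made up in normal saline, and 0.1 ml of standardized inoculum (1–2 × 10^7 cfu/ml) was added per well. Plates were incubated aerobically at 37 °C for 18–24 h on Mueller-Hinton agar/Luria broth. MIC was the lowest concentration with no visible turbidity compared with the control.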

[3] = Cytotoxicity against human RBC assessed as hemolytic activity at 100 uM after 1 hr by spectophotometry; format: cell-based, Erythrocyte; conditions: red blood cells (RBC), read-out: Activity
In short: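 Hemolysis, fresh human blood. RBCs were washed three times in PBS (spun 3000 rpm, 7 min, room temperature) and adjusted to 5×10^8 cells/ml. Cell suspension was added to buffer holding 100 μM compound in 1% v/v DMSO/PBS. Controls were 1% DMSO/PBS and sterile water. Samples were shaken at 37 °C for 1 h, spun at 1300 rpm for 5 min, and supernatant absorbance read at 540 nm.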

Escherichia coli = assay: Antimicrobial activity against Escherichia coli ATCC 35218 after 18 to 24 hrs by micro-dilution method; format: functional
Klebsiella pneumoniae = assay: Antimicrobial activity against Klebsiella pneumoniae clinical isolate after 18 to 24 hrs by micro-dilution method; format: functional

| SMILES | MIC (Pseudomonas aeruginosa) [µg/mL] | MIC (Candida albicans [1]) [µg/mL] | MIC (Aspergillus fumigatus) [µg/mL] | MIC (Candida albicans [2]) [µg/mL] | MIC (Cryptococcus neoformans) [µg/mL] | MIC (Enterococcus faecalis) [µg/mL] | MIC (Candida tropicalis) [µg/mL] | MIC (Shigella boydii) [µg/mL] | MIC (Pichia kudriavzevii) [µg/mL] | MIC (Aspergillus niger) [µg/mL] | MIC (Staphylococcus aureus) [µg/mL] | MIC (Salmonella typhi) [µg/mL] | hemolysis at 1 h, 100 µM [3] [%] | MIC (Escherichia coli) [µg/mL] | MIC (Klebsiella pneumoniae) [µg/mL] |
| --- | --- | --- | --- | --- | --- | --- | --- | --- | --- | --- | --- | --- | --- | --- | --- |
| Cc1ccc(-n2cc(CN(Cc3cn(-c4ccc(C)c(C)c4)nn3)c3nc4ccccc4s3)nn2)cc1C | > 100 | > 100 | > 100 | > 100 | > 100 | > 100 | > 100 | > 100 | > 100 | > 100 | > 100 | > 100 | 43 | > 100 | > 100 |
| CCc1ccc(-n2cc(CN(Cc3cn(-c4ccc(CC)cc4)nn3)c3nc4ccccc4s3)nn2)cc1 | > 100 | > 100 | > 100 | > 100 | > 100 | > 100 | > 100 | > 100 | > 100 | > 100 | > 100 | > 100 | 48.3 | 50 (≈ 96 µM) | > 100 |
| COc1cc(-n2cc(CN(Cc3cn(-c4cc(OC)c(OC)c(OC)c4)nn3)c3nc4ccccc4s3)nn2)cc(OC)c1OC | > 100 | > 100 | > 100 | > 100 | > 100 | > 100 | > 100 | > 100 | 6.25 (≈ 9.69 µM) | > 100 | > 100 | > 100 | 36.6 | > 100 | > 100 |
| c1ccc2c(-n3cc(CN(Cc4cn(-c5cccc6ccccc56)nn4)c4nc5ccccc5s4)nn3)cccc2c1 | > 100 | > 100 | > 100 | > 100 | > 100 | > 100 | > 100 | > 100 | > 100 | > 100 | > 100 | > 100 | 34 | > 100 | > 100 |
| O=[N+]([O-])c1ccc(-n2cc(CN(Cc3cn(-c4ccc([N+](=O)[O-])cc4)nn3)c3nc4ccccc4s3)nn2)cc1 | > 100 | > 100 | > 100 | > 100 | > 100 | > 100 | > 100 | > 100 | > 100 | > 100 | > 100 | > 100 | 27.9 | > 100 | > 100 |
| FC(F)(F)Oc1ccc(-n2cc(CN(Cc3cn(-c4ccc(OC(F)(F)F)cc4)nn3)c3nc4ccccc4s3)nn2)cc1 | 25 (≈ 39.5 µM) | 12.5 (≈ 19.8 µM) | 25 (≈ 39.5 µM) | 3.12 (≈ 4.93 µM) | 3.12 (≈ 4.93 µM) | 12.5 (≈ 19.8 µM) | 12.5 (≈ 19.8 µM) | 100 (≈ 158 µM) | 12.5 (≈ 19.8 µM) | 12.5 (≈ 19.8 µM) | 12.5 (≈ 19.8 µM) | > 100 | 9.12 | 25 (≈ 39.5 µM) | 12.5 (≈ 19.8 µM) |
| CCCCCc1ccc(-n2cc(CN(Cc3cn(-c4ccc(CCCCC)cc4)nn3)c3nc4ccccc4s3)nn2)cc1 | > 100 | > 100 | > 100 | > 100 | > 100 | > 100 | 12.5 (≈ 20.7 µM) | > 100 | > 100 | > 100 | > 100 | > 100 | 3.28 | > 100 | > 100 |
| Cc1cc(C)cc(-n2cc(CN(Cc3cn(-c4cc(C)cc(C)c4)nn3)c3nc4ccccc4s3)nn2)c1 | > 100 | 12.5 (≈ 24 µM) | 12.5 (≈ 24 µM) | 3.12 (≈ 5.99 µM) | 3.12 (≈ 5.99 µM) | > 100 | 12.5 (≈ 24 µM) | 100 (≈ 192 µM) | > 100 | 12.5 (≈ 24 µM) | 100 (≈ 192 µM) | 100 (≈ 192 µM) | 7.42 | 100 (≈ 192 µM) | > 100 |
| Fc1ccc(-n2cc(CN(Cc3cn(-c4ccc(F)c(Cl)c4)nn3)c3nc4ccccc4s3)nn2)cc1Cl | 3.12 (≈ 5.48 µM) | 25 (≈ 43.9 µM) | 25 (≈ 43.9 µM) | 6.25 (≈ 11 µM) | 1.56 (≈ 2.74 µM) | 3.12 (≈ 5.48 µM) | 12.5 (≈ 22 µM) | 100 (≈ 176 µM) | 3.12 (≈ 5.48 µM) | 6.25 (≈ 11 µM) | 6.25 (≈ 11 µM) | 6.25 (≈ 11 µM) | 5.32 | 25 (≈ 43.9 µM) | 50 (≈ 87.8 µM) |
| Clc1ccc(-n2cc(CN(Cc3cn(-c4ccc(Cl)cc4)nn3)c3nc4ccccc4s3)nn2)cc1 | 6.25 (≈ 11.7 µM) | 25 (≈ 46.9 µM) | 6.25 (≈ 11.7 µM) | 6.25 (≈ 11.7 µM) | 3.12 (≈ 5.85 µM) | 3.12 (≈ 5.85 µM) | 12.5 (≈ 23.4 µM) | > 100 | 6.25 (≈ 11.7 µM) | 6.25 (≈ 11.7 µM) | 6.25 (≈ 11.7 µM) | 6.25 (≈ 11.7 µM) | 4.35 | 12.5 (≈ 23.4 µM) | 50 (≈ 93.7 µM) |
| Fc1ccccc1-n1cc(CN(Cc2cn(-c3ccccc3F)nn2)c2nc3ccccc3s2)nn1 | > 100 | > 100 | > 100 | > 100 | > 100 | > 100 | > 100 | > 100 | > 100 | > 100 | > 100 | > 100 | 26.5 | > 100 | > 100 |
| Fc1ccc(-n2cc(CN(Cc3cn(-c4ccc(F)cc4F)nn3)c3nc4ccccc4s3)nn2)c(F)c1 | 3.12 (≈ 5.82 µM) | > 100 | > 100 | > 100 | > 100 | 3.12 (≈ 5.82 µM) | > 100 | 100 (≈ 186 µM) | > 100 | > 100 | 3.12 (≈ 5.82 µM) | 3.12 (≈ 5.82 µM) | 2.47 | 3.12 (≈ 5.82 µM) | 3.12 (≈ 5.82 µM) |
| Fc1ccc(-n2cc(CN(Cc3cn(-c4ccc(F)cc4Cl)nn3)c3nc4ccccc4s3)nn2)c(Cl)c1 | 6.25 (≈ 11 µM) | 6.25 (≈ 11 µM) | 6.25 (≈ 11 µM) | 50 (≈ 87.8 µM) | 1.56 (≈ 2.74 µM) | 6.25 (≈ 11 µM) | 6.25 (≈ 11 µM) | 100 (≈ 176 µM) | 6.25 (≈ 11 µM) | 25 (≈ 43.9 µM) | 50 (≈ 87.8 µM) | 6.25 (≈ 11 µM) | 12.3 | 3.12 (≈ 5.48 µM) | 100 (≈ 176 µM) |
| Clc1ccccc1-n1cc(CN(Cc2cn(-c3ccccc3Cl)nn2)c2nc3ccccc3s2)nn1 | 12.5 (≈ 23.4 µM) | > 100 | > 100 | > 100 | > 100 | 6.25 (≈ 11.7 µM) | > 100 | > 100 | > 100 | > 100 | 25 (≈ 46.9 µM) | 6.25 (≈ 11.7 µM) | 19.5 | 12.5 (≈ 23.4 µM) | 50 (≈ 93.7 µM) |
| Fc1cccc(-n2cc(CN(Cc3cn(-c4cccc(F)c4)nn3)c3nc4ccccc4s3)nn2)c1 | > 100 | > 100 | > 100 | > 100 | > 100 | > 100 | > 100 | > 100 | > 100 | > 100 | > 100 | > 100 | 29.8 | > 100 | > 100 |
| Clc1cccc(-n2cc(CN(Cc3cn(-c4cccc(Cl)c4Cl)nn3)c3nc4ccccc4s3)nn2)c1Cl | > 100 | 25 (≈ 41.5 µM) | > 100 | > 100 | 3.12 (≈ 5.18 µM) | > 100 | > 100 | > 100 | > 100 | > 100 | 50 (≈ 83 µM) | 100 (≈ 166 µM) | 37.7 | > 100 | > 100 |
| Cc1cc(F)ccc1-n1cc(CN(Cc2cn(-c3ccc(F)cc3C)nn2)c2nc3ccccc3s2)nn1 | > 100 | > 100 | > 100 | > 100 | > 100 | > 100 | > 100 | > 100 | > 100 | > 100 | > 100 | > 100 | 29.8 | 50 (≈ 94.6 µM) | > 100 |
| O=C(O)c1cn(C2CC2)c2cc(N3CCNCC3)c(F)cc2c1=O [CIPROFLOXACIN] | 3.12 (≈ 9.42 µM) |  |  |  |  |  |  |  |  |  |  |  |  |  |  |
| OC(Cn1cncn1)(Cn1cncn1)c1ccc(F)cc1F [FLUCONAZOLE] |  | 3.12 (≈ 10.2 µM) | 1.56 (≈ 5.09 µM) | 1.56 (≈ 5.09 µM) | 0.78 (≈ 2.55 µM) |  | 1.56 (≈ 5.09 µM) |  | 1.56 (≈ 5.09 µM) | 1.56 (≈ 5.09 µM) |  |  |  |  |  |
